Reference: ChEMBL document CHEMBL1150419, “Structure-activity relationships of a peptide inhibitor of the human FcRn:human IgG interaction” (Bioorg Med Chem, 2008)
Peptide text beside a SMILES is read from it.

biological target: T1, IgG receptor FcRn large subunit p51 (Homo sapiens, UniProt P55899); experiment: Inhibition of human IgG binding to soluble human FcRn by ELISA
How it was run: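 Biotinylated soluble human FcRn immobilized on neutravidin plates, incubated with hIgG (3 nM, constant) and peptide at varying concentrations for 2 h at 37 °C. After washing, bound hIgG detected with peroxidase-conjugated hIgG-specific Fab fragments.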

T1 sequence (P55899 whole entry, the tested form may be a part): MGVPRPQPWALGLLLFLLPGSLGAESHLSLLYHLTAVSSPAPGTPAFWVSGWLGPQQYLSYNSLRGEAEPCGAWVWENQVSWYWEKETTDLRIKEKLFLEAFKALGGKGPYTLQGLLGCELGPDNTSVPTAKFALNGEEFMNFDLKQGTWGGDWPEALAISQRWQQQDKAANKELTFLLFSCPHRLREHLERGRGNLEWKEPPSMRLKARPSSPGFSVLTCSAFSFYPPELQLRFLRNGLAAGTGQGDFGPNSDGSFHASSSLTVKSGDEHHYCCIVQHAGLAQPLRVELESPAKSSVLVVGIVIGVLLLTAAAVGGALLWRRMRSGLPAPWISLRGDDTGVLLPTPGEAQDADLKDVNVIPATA

SMILES	IC50 [µM]
CC(C)C[C@@H](C(=O)N[C@@H](Cc1ccc(O)cc1)C(=O)N1CCC[C@H]1C(=O)N[C@@H](CS)C(=O)N[C@@H](CC(N)=O)C(=O)NCC(=O)N1CCC[C@H]1C(=O)O)N(C)C(=O)CNC(=O)CNC(=O)[C@H](Cc1ccccc1)NC(=O)[C@H](Cc1cnc[nH]1)NC(=O)CNC(=O)[C@@H](NC(=O)[C@@H](NC(=O)[C@H](Cc1ccccc1)NC(=O)[C@H](CCCN=C(N)N)NC(=O)[C@@H](N)CCC(N)=O)C(C)(C)S)[C@@H](C)O	1.6
CC(C)C[C@H](NC(=O)CNC(=O)CNC(=O)[C@H](Cc1ccc(C(C)(C)C)cc1)NC(=O)[C@H](Cc1cnc[nH]1)NC(=O)CNC(=O)[C@@H](NC(=O)[C@@H](NC(=O)[C@H](Cc1ccccc1)NC(=O)[C@H](CCCNC(=N)N)NC(=O)[C@@H](N)CCC(N)=O)C(C)(C)S)[C@@H](C)O)C(=O)N[C@@H](Cc1ccc(O)cc1)C(=O)N1CCC[C@H]1C(=O)N[C@@H](CS)C(=O)O	> 125
CC(C)C[C@H](NC(=O)CNC(=O)CNC(=O)[C@H](Cc1ccccc1)NC(=O)[C@H](Cc1cnc[nH]1)NC(=O)CNC(=O)[C@@H](NC(=O)[C@H](CS)NC(=O)[C@H](C)NC(=O)[C@H](CCCN=C(N)N)NC(=O)[C@@H](N)CCC(N)=O)[C@@H](C)O)C(=O)N[C@@H](Cc1ccc(O)cc1)C(=O)N1CCC[C@H]1C(=O)N[C@@H](CS)C(=O)N[C@@H](CC(N)=O)C(=O)NCC(=O)N1CCC[C@H]1C(=O)O (H-QRACTGHFGGLYPCNGP-OH)	95

biological target: T1, IgG receptor FcRn large subunit p51; experiment: Binding affinity to human FcRn at pH 6 by surface plasmon resonance assay
How it was run: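 Soluble human FcRn coupled to the dextran surface of a CM5 chip; peptide dilutions flowed over the chip. The equilibrium response at each dilution was plotted against concentration and fitted to a steady-state affinity model to give Kd.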

SMILES	Kd [µM]
CC(C)C[C@@H](C(=O)N[C@@H](Cc1ccc(O)cc1)C(=O)N1CCC[C@H]1C(=O)N[C@@H](CS)C(=O)N[C@@H](CC(N)=O)C(=O)NCC(=O)N1CCC[C@H]1C(=O)O)N(C)C(=O)CNC(=O)CNC(=O)[C@H](Cc1ccccc1)NC(=O)[C@H](Cc1cnc[nH]1)NC(=O)CNC(=O)[C@@H](NC(=O)[C@@H](NC(=O)[C@H](Cc1ccccc1)NC(=O)[C@H](CCCN=C(N)N)NC(=O)[C@@H](N)CCC(N)=O)C(C)(C)S)[C@@H](C)O	0.086
CC(C)C[C@H](NC(=O)CNC(=O)CNC(=O)[C@H](Cc1ccc(C(C)(C)C)cc1)NC(=O)[C@H](Cc1cnc[nH]1)NC(=O)CNC(=O)[C@@H](NC(=O)[C@@H](NC(=O)[C@H](Cc1ccccc1)NC(=O)[C@H](CCCNC(=N)N)NC(=O)[C@@H](N)CCC(N)=O)C(C)(C)S)[C@@H](C)O)C(=O)N[C@@H](Cc1ccc(O)cc1)C(=O)N1CCC[C@H]1C(=O)N[C@@H](CS)C(=O)O	230
CC(C)C[C@H](NC(=O)CNC(=O)CNC(=O)[C@H](Cc1ccccc1)NC(=O)[C@H](Cc1cnc[nH]1)NC(=O)CNC(=O)[C@@H](NC(=O)[C@H](CS)NC(=O)[C@H](C)NC(=O)[C@H](CCCN=C(N)N)NC(=O)[C@@H](N)CCC(N)=O)[C@@H](C)O)C(=O)N[C@@H](Cc1ccc(O)cc1)C(=O)N1CCC[C@H]1C(=O)N[C@@H](CS)C(=O)N[C@@H](CC(N)=O)C(=O)NCC(=O)N1CCC[C@H]1C(=O)O (H-QRACTGHFGGLYPCNGP-OH)	28
CC(C)C[C@H](NC(=O)CNC(=O)CN(C)C(=O)[C@H](Cc1ccccc1)NC(=O)[C@H](Cc1cnc[nH]1)NC(=O)CNC(=O)[C@@H](NC(=O)[C@@H](NC(=O)[C@H](Cc1ccccc1)NC(=O)[C@H](CCCN=C(N)N)NC(=O)[C@@H](N)CCC(N)=O)C(C)(C)S)[C@@H](C)O)C(=O)N[C@@H](Cc1ccc(O)cc1)C(=O)N1CCC[C@H]1C(=O)N[C@@H](CS)C(=O)N[C@@H](CC(N)=O)C(=O)NCC(=O)N1CCC[C@H]1C(=O)O	2
CC(C)C[C@H](NC(=O)CNC(=O)CNC(=O)[C@@H](Cc1ccccc1)NC(=O)[C@H](Cc1cnc[nH]1)NC(=O)CNC(=O)[C@@H](NC(=O)[C@@H](NC(=O)[C@H](Cc1ccccc1)NC(=O)[C@H](CCCN=C(N)N)NC(=O)[C@@H](N)CCC(N)=O)C(C)(C)S)[C@@H](C)O)C(=O)N[C@@H](Cc1ccc(O)cc1)C(=O)N1CCC[C@H]1C(=O)N[C@@H](CS)C(=O)N[C@@H](CC(N)=O)C(=O)NCC(=O)N1CCC[C@H]1C(=O)O	> 250
CC(C)C[C@H](NC(=O)[C@@H](Cc1ccccc1)NC(=O)CNC(=O)[C@H](Cc1ccccc1)NC(=O)[C@H](Cc1cnc[nH]1)NC(=O)CNC(=O)[C@@H](NC(=O)[C@@H](NC(=O)[C@H](Cc1ccccc1)NC(=O)[C@H](CCCNC(=N)N)NC(=O)[C@@H](N)CCC(N)=O)C(C)(C)S)[C@@H](C)O)C(=O)N[C@@H](Cc1ccc(O)cc1)C(=O)N1CCC[C@H]1C(=O)N[C@@H](CS)C(=O)N[C@@H](CC(N)=O)C(=O)NCC(=O)N1CCC[C@H]1C(=O)O	1.7
CC(C)C[C@H](NC(=O)CNC(=O)CNC(=O)[C@H](Cc1ccccc1)NC(=O)[C@H](Cc1cnc[nH]1)NC(=O)CNC(=O)[C@@H](NC(=O)[C@H](CS)NC(=O)[C@H](Cc1ccccc1)NC(=O)[C@H](CCCNC(=N)N)NC(=O)[C@@H](N)CCC(N)=O)[C@@H](C)O)C(=O)N[C@@H](Cc1ccc(O)cc1)C(=O)N1CCC[C@H]1C(=O)N[C@@H](CS)C(=O)N[C@@H](CC(N)=O)C(N)=O	6.1
Cc1ccc(C[C@H](NC(=O)[C@H](Cc2cnc[nH]2)NC(=O)CNC(=O)[C@@H](NC(=O)[C@@H](NC(=O)[C@H](Cc2ccccc2)NC(=O)[C@H](CCCN=C(N)N)NC(=O)[C@@H](N)CCC(N)=O)C(C)(C)S)[C@@H](C)O)C(=O)NCC(=O)NCC(=O)N[C@@H](CC(C)C)C(=O)N[C@@H](Cc2ccc(O)cc2)C(=O)N2CCC[C@H]2C(=O)N[C@@H](CS)C(=O)N[C@@H](CC(N)=O)C(=O)NCC(=O)N2CCC[C@H]2C(=O)O)cc1	0.2
CC(C)C[C@H](NC(=O)CNC(=O)CNC(=O)[C@H](Cc1c(F)c(F)c(F)c(F)c1F)NC(=O)[C@H](Cc1cnc[nH]1)NC(=O)CNC(=O)[C@@H](NC(=O)[C@@H](NC(=O)[C@H](Cc1ccccc1)NC(=O)[C@H](CCCN=C(N)N)NC(=O)[C@@H](N)CCC(N)=O)C(C)(C)S)[C@@H](C)O)C(=O)N[C@@H](Cc1ccc(O)cc1)C(=O)N1CCC[C@H]1C(=O)N[C@@H](CS)C(=O)N[C@@H](CC(N)=O)C(=O)NCC(=O)N1CCC[C@H]1C(=O)O	70
CC(C)C[C@H](NC(=O)[C@@H](Cc1cnc[nH]1)NC(=O)CNC(=O)[C@H](Cc1ccccc1)NC(=O)[C@H](Cc1cnc[nH]1)NC(=O)CNC(=O)[C@@H](NC(=O)[C@@H](NC(=O)[C@H](Cc1ccccc1)NC(=O)[C@H](CCCN=C(N)N)NC(=O)[C@@H](N)CCC(N)=O)C(C)(C)S)[C@@H](C)O)C(=O)N[C@@H](Cc1ccc(O)cc1)C(=O)N1CCC[C@H]1C(=O)N[C@@H](CS)C(=O)N[C@@H](CC(N)=O)C(=O)NCC(=O)N1CCC[C@H]1C(=O)O	2
CC(C)C[C@H](NC(=O)CNC(=O)CNC(=O)[C@H](Cc1ccccc1)NC(=O)[C@H](Cc1cnc[nH]1)NC(=O)CNC(=O)[C@@H](NC(=O)[C@H](NC(=O)[C@H](Cc1ccccc1)NC(=O)[C@@H](CCCN=C(N)N)NC(=O)[C@@H](N)CCC(N)=O)C(C)(C)S)[C@@H](C)O)C(=O)N[C@@H](Cc1ccc(O)cc1)C(=O)N1CCC[C@H]1C(=O)N[C@H](CS)C(=O)N[C@@H](CC(N)=O)C(=O)NCC(=O)N1CCC[C@H]1C(=O)O	0.28
CC(C)C[C@H](NC(=O)CNC(=O)CNC(=O)[C@H](Cc1ccccc1)NC(=O)[C@H](Cc1cnc[nH]1)NC(=O)CNC(=O)[C@@H](NC(=O)[C@@H](NC(=O)[C@H](Cc1ccccc1)NC(=O)[C@H](CCCNC(=N)N)NC(=O)[C@@H](N)CCC(N)=O)C(C)(C)S)[C@@H](C)O)C(=O)N[C@@H](Cc1ccc([N+](=O)[O-])cc1)C(=O)N1CCC[C@H]1C(=O)N[C@@H](CS)C(=O)N[C@@H](CC(N)=O)C(=O)NCC(=O)N1CCC[C@H]1C(=O)O	180
CC(C)C[C@H](NC(=O)CNC(=O)CNC(=O)[C@H](Cc1ccccc1)NC(=O)[C@H](Cc1cnc[nH]1)NC(=O)CNC(=O)[C@@H](NC(=O)[C@H](CCS)NC(=O)[C@H](Cc1ccccc1)NC(=O)[C@H](CCCNC(=N)N)NC(=O)[C@@H](N)CCC(N)=O)[C@@H](C)O)C(=O)N[C@@H](Cc1ccc(O)cc1)C(=O)N1CCC[C@H]1C(=O)N[C@H](C(=O)N[C@@H](CC(N)=O)C(=O)NCC(=O)N1CCC[C@H]1C(=O)O)C(C)(C)S	2.1
CC(C)C[C@H](NC(=O)CNC(=O)CNC(=O)[C@H](Cc1ccccc1)NC(=O)[C@H](Cc1cnc[nH]1)NC(=O)CNC(=O)[C@H](NC(=O)[C@H](NC(=O)[C@H](Cc1ccccc1)NC(=O)[C@H](CCCN=C(N)N)NC(=O)[C@@H](N)CCC(N)=O)C(C)(C)S)[C@@H](C)O)C(=O)N[C@@H](Cc1ccc(O)cc1)C(=O)N1CCC[C@H]1C(=O)N[C@H](CS)C(=O)N[C@@H](CC(N)=O)C(=O)NCC(=O)N1CCC[C@H]1C(=O)O	> 250
CC(=O)Nc1ccc(C[C@H](NC(=O)[C@H](Cc2cnc[nH]2)NC(=O)CNC(=O)[C@@H](NC(=O)[C@@H](NC(=O)[C@H](Cc2ccccc2)NC(=O)[C@H](CCCN=C(N)N)NC(=O)[C@@H](N)CCC(N)=O)C(C)(C)S)[C@@H](C)O)C(=O)NCC(=O)NCC(=O)N[C@@H](CC(C)C)C(=O)N[C@@H](Cc2ccc(O)cc2)C(=O)N2CCC[C@H]2C(=O)N[C@@H](CS)C(=O)N[C@@H](CC(N)=O)C(=O)NCC(=O)N2CCC[C@H]2C(=O)O)cc1	270
CC(C)C[C@H](NC(=O)[C@@H](Cc1ccc(O)cc1)NC(=O)CNC(=O)[C@H](Cc1ccccc1)NC(=O)[C@H](Cc1cnc[nH]1)NC(=O)CNC(=O)[C@@H](NC(=O)[C@@H](NC(=O)[C@H](Cc1ccccc1)NC(=O)[C@H](CCCN=C(N)N)NC(=O)[C@@H](N)CCC(N)=O)C(C)(C)S)[C@@H](C)O)C(=O)N[C@@H](Cc1ccc(O)cc1)C(=O)N1CCC[C@H]1C(=O)N[C@@H](CS)C(=O)N[C@@H](CC(N)=O)C(=O)NCC(=O)N1CCC[C@H]1C(=O)O	1.5
CC(C)C[C@H](NC(=O)CNC(=O)CNC(=O)[C@H](Cc1ccccc1)N(C)C(=O)[C@H](Cc1cnc[nH]1)NC(=O)CNC(=O)[C@@H](NC(=O)[C@@H](NC(=O)[C@H](Cc1ccccc1)NC(=O)[C@H](CCCN=C(N)N)NC(=O)[C@@H](N)CCC(N)=O)C(C)(C)S)[C@@H](C)O)C(=O)N[C@@H](Cc1ccc(O)cc1)C(=O)N1CCC[C@H]1C(=O)N[C@@H](CS)C(=O)N[C@@H](CC(N)=O)C(=O)NCC(=O)N1CCC[C@H]1C(=O)O	> 250
CC(C)C[C@H](NC(=O)CNC(=O)CNC(=O)[C@H](Cc1ccccc1)NC(=O)[C@H](Cc1cnc[nH]1)NC(=O)CNC(=O)[C@@H](NC(=O)[C@H](NC(=O)[C@H](Cc1ccccc1)NC(=O)[C@H](CCCNC(=N)N)NC(=O)[C@@H](N)CCC(N)=O)C(C)(C)S)[C@@H](C)O)C(=O)N[C@H](Cc1ccc(O)cc1)C(=O)N1CCC[C@H]1C(=O)N[C@H](CS)C(=O)N[C@@H](CC(N)=O)C(=O)NCC(=O)N1CCC[C@H]1C(=O)O	> 250
CC(C)C[C@H](NC(=O)CNC(=O)CNC(=O)[C@H](Cc1ccc([N+](=O)[O-])cc1)NC(=O)[C@H](Cc1cnc[nH]1)NC(=O)CNC(=O)[C@@H](NC(=O)[C@@H](NC(=O)[C@H](Cc1ccccc1)NC(=O)[C@H](CCCN=C(N)N)NC(=O)[C@@H](N)CCC(N)=O)C(C)(C)S)[C@@H](C)O)C(=O)N[C@@H](Cc1ccc(O)cc1)C(=O)N1CCC[C@H]1C(=O)N[C@@H](CS)C(=O)N[C@@H](CC(N)=O)C(=O)NCC(=O)N1CCC[C@H]1C(=O)O	84
CC(C)C[C@H](NC(=O)CNC(=O)CNC(=O)[C@H](Cc1ccc(N)cc1)NC(=O)[C@H](Cc1cnc[nH]1)NC(=O)CNC(=O)[C@@H](NC(=O)[C@@H](NC(=O)[C@H](Cc1ccccc1)NC(=O)[C@H](CCCN=C(N)N)NC(=O)[C@@H](N)CCC(N)=O)C(C)(C)S)[C@@H](C)O)C(=O)N[C@@H](Cc1ccc(O)cc1)C(=O)N1CCC[C@H]1C(=O)N[C@@H](CS)C(=O)N[C@@H](CC(N)=O)C(=O)NCC(=O)N1CCC[C@H]1C(=O)O	1
